Bioassay records: PubChem BioAssay, Johns Hopkins Ion Channel Center
In the library only some 3.7% were active in any assay of this set; here they are far more common.
KCNK9 block = KCNK9 potassium channel inhibitors, primary screen, HEK293 cells, thallium flux; Potassium channel subfamily K member 9 (Homo sapiens), Q9NPC2; FluxOR thallium flux fluorescence; active compounds read low; B-score at 10 µM; 310,000 compounds, 1.2% hits; AID 488922, 2010;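 active = ratio B-score over 3 SD below the library mean, with starting fluorescence within 5 SD of its mean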;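 also: negative B-score means less thallium flux so channel inhibition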
Target sequence (Q9NPC2 whole entry, looked up): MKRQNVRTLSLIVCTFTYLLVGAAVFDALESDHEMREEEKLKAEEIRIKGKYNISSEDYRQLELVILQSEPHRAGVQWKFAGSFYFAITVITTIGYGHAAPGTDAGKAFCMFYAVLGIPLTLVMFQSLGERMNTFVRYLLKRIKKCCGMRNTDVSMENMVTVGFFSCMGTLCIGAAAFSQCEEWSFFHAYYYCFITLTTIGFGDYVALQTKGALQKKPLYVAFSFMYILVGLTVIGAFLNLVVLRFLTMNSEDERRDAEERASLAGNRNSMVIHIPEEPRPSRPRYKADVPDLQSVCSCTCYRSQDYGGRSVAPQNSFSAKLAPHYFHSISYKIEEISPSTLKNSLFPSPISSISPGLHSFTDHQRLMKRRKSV
KCNK3 inh = human KCNK3 channel inhibitors, primary screen, CHO cells, FluxOR thallium flux, B-score. FluxOR fluorescence; active compounds read low. B-score at 10 µM. 340,000 compounds, 0.84% hits. AID 602410, 2012;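 active = B-score under library mean minus 4 SD, starting fluorescence ratio at most library mean plus 5 SD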;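 also: more negative B-score means stronger inhibition of thallium flux through KCNK3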
KCNQ1 pot = potentiators or activators of KCNQ1 channel, primary screen, cell-based, thallium flux, high-throughput. Potassium voltage-gated channel subfamily KQT member 1 (Homo sapiens), P51787. CHO-K1 KCNQ1, thallium flux FluxOR fluorescence; active compounds read high. B-score at 10 µM. 310,000 compounds, 0.35% hits. AID 2648, 2010;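 active = fluorescence ratio B-score, a plate-corrected score, at least three library SD, with initial intensity B-score within 5 SD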
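Doses: Single concentration per compound, DMSO matched to controls | Test system: KCNQ1-transfected CHO-K1 cells | Timing: 90 min dye loading and 20 min compound exposure, both at room temperature | Measured by: Kinetic FluxOR thallium fluorescence, 10-s 1-Hz baseline, 110-s post-stimulus read | Medium: Assay buffer with matched DMSO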
Kir21 block = inhibitors of mouse Kir2.1 inward-rectifier potassium channel. Inward rectifier potassium channel 2 (Mus musculus), P35561. HEK293-Kir2.1, FluxOR thallium flux fluorescence; active compounds read low. B-score at 10 µM. 310,000 compounds, 0.85% hits. AID 1672, 2009;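 active = fluorescence ratio B-score at or below minus 3 SD of library scores, with starting-brightness B-score within 2 SD, cut at about -4.2 in these data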;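 also: channel flux triggered by added potassium and thallium sulfate stimulus; B-score of peak minus minimum fluorescence over baseline after thallium stimulus; more negative B-score means stronger Kir2.1 block with less thallium influx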
hERG protect = hERG rescue from dofetilide block, primary screen, cell-based, CHO-hERG, FluxOR thallium flux, dofetilide IC70 | Voltage-gated inwardly rectifying potassium channel KCNH2 (Homo sapiens), Q12809 | dofetilide IC70 present | activation (rescue from dofetilide block), less the hit threshold, % at 10 µM | 310,000 compounds, 0.51% hits;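 active = activation above the mean of controls blocked by dofetilide plus 5 SD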;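 also: thallium influx through hERG after potassium depolarization seen as dye fluorescence rise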
KCNQ1 inh = inhibitors of human KCNQ1 channel, primary screen, cell-based, thallium flux, high-throughput | Potassium voltage-gated channel subfamily KQT member 1 (Homo sapiens), P51787 | CHO-K1 KCNQ1, FluxOR thallium flux fluorescence; active compounds read high | B-score at 10 µM | 310,000 compounds, 1.3% hits | AID 2642, 2010;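 active = compounds whose thallium flux B-score, printed positive for inhibition, exceeds three library SD while starting fluorescence stays within three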;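 also: channel opened by potassium depolarization with thallium stimulus after 20 min compound exposure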
Numbers without * were called inactive; i = inactive; x = no result given.

SMILES	KCNK9 block	KCNK3 inh	KCNQ1 pot	Kir21 block	hERG protect	KCNQ1 inh
CCOc1cc(/C=C(\C#N)C(=O)Nc2cccc(C(=O)O)c2)ccc1OCc1ccccc1Cl	i	i	i	1.9	-17	6*
C=C(C)CNC(=S)NN=C1c2ccccc2-c2ccccc21	i	i	i	-0.75	22*	i
COc1ccc(CCNC(=O)C2CCN(S(=O)(=O)c3ccc4nc5c(c(C(=O)O)c4c3)CCCC5)CC2)cc1OC	i	i	i	-0.69	1	i
CN(/C=C/C(=C\C=[N+](C)c1ccccc1)OCCCS(=O)(=O)[O-])c1ccccc1	i	i	i	-4.6	-19	6*
Cn1ncc(N=Cc2ccccc2)c1C(=O)Nc1cccc(Cl)c1	i	i	i	-1.1	-6	i
CCCCCc1ccc(C(=O)CCCC)c(=S)[nH]1	i	i	17*	-0.02	35*	i
O=C(N=C1c2ccccc2CN1c1ccc(F)c(Cl)c1)c1cccnc1Cl	-11*	x	i	-0.21	-7	i
COc1ccc(C2=NN(c3ccc(C=O)cc3)C(c3ccccc3)C2)cc1 (stereo not drawn)	i	x	i	-0.05	-4	6*
Cc1ccc2c(c1)-c1ncc(C(=O)c3cc(Br)ccc3O)cc1CO2	-8.9*	x	i	-0.04	-14	8*
CN(NS(=O)(=O)c1ccccc1)c1nc2ccccc2nc1C(F)(F)F	i	i	i	-3.4	-8	i
CCCCS(=O)(=O)/C=C\C=C/S(=O)(=O)CCCC	i	i	14*	-1.7	-12	i
COc1ccc(C(=O)NNC(=O)c2ccc(S(=O)(=O)N3CC(C)OC(C)C3)cc2)cc1 (stereo not drawn)	i	i	i	1.2	-7	7*
COc1ccccc1C(=O)NCCC(=O)N(C)CC(=O)Nc1ccc(C)cc1	i	i	i	0.11	-11	i
Cc1c(NC(=O)C(C)OC(=O)c2cc(-c3cccc4ccccc34)nc3ccccc23)c(=O)n(-c2ccccc2)n1C (stereo not drawn)	i	i	i	-2.8	-18	6*
CCOc1ccc(C2c3[nH]c4ccccc4c3CCN2CCCn2cccn2)cc1 (stereo not drawn)	i	i	i	0.98	-11	6*
Cc1ccc(NC(=O)C2CCCN2c2nn3c(=O)cc(C)nc3s2)cc1 (stereo not drawn)	i	i	i	0.24	-5	i
O=C(Cn1nc2sc3ccccc3n2c(=O)c1=O)c1ccc(Cl)cc1	i	x	i	0.28	-1	i
O=c1c2ccccc2nc(-c2ccc(Cl)c(Cl)c2)n1O	i	i	37*	0.59	21*	i
COc1ccccc1NC(=O)CSc1nc(=O)n(Cc2ccncc2)c2c1CCCC2	i	i	i	-1.2	-10	i
COCCNC(=O)C(C)OC(=O)c1cc2sccc2n1C (stereo not drawn)	i	i	i	0.24	5.7*	i
Cc1ccccc1C(=O)Nc1nc(-c2cccnc2)cs1	i	i	i	-0.82	-8	i
Fc1ccc(CSc2nnc(Cc3sc(-c4ccccc4)nc3-c3ccccc3)o2)cc1	i	i	i	-0.36	-14	i
NS(=O)(=O)c1cccc(NC(=O)CSc2nc3ccccc3c(=O)n2CCCN2CCOCC2)c1	i	i	i	0.07	-7	i
CS(=O)(=O)C1=NSC2=NC(=O)/C(=C\c3cccn3-c3ccccc3Cl)C(=N)N21	i	i	i	2.7	-36	10*
COc1ccccc1-n1c(C)nc(=O)c(-c2ccccc2)c1C	i	i	i	-0.01	5.3*	i
SMILES	KCNK9 block	KCNK3 inh	KCNQ1 pot	Kir21 block	hERG protect	KCNQ1 inh
N#C/C(=C(/O)COC(=O)c1ccc(C#N)cc1)c1nc2ccccc2s1	i	i	i	0	-1	6*
O=C(NC(=S)Nc1ccc2c(c1)OCCO2)c1ccccc1	i	i	i	0.85	-10	i
CC(=O)NCCNc1ccc([N+](=O)[O-])cc1C#N	i	i	i	0.86	5.8*	i
NNC(=O)c1nnsc1-c1csnn1	x	i	x	x	x	x
COc1ccc(-c2[nH]ncc2CN(CCO)CC23CC4CC(CC(C4)C2)C3)c(OC)c1	i	i	i	-5.6*	-16	i
Cc1cc(S(=O)(=O)N2CCCCC2CCNC(=O)C(=O)NCC2CCCO2)ccc1F (stereo not drawn)	i	i	i	0.05	-11	i
O=C(c1cccc(S(=O)(=O)N2CCc3ccccc32)c1)N1CCc2ccccc2C1	x	-9.4*	x	x	x	x
CC(C)N(Cc1ccccc1)C(=S)NCc1ccccc1	i	i	i	-4.2*	-9	i
Cc1ccc(C)c(N(CC(=O)NC(C)(C)C)C(=O)CCC(=O)Nc2nccs2)c1	i	i	i	0.05	-5	i
CCCN(CCC)C1=CC(=[N+]2CCCC2)CC(C)(C)C1	i	i	i	-4	-12	6*
Cc1ccccc1C(=O)NC(CC(C)C)C(=O)N1CCN(c2ccccc2)CC1 (stereo not drawn)	i	i	i	-0.76	-4	i
COc1ccc(OC)c(N(CC(=O)NCCSC2CCCCC2)S(=O)(=O)c2ccccc2)c1	i	i	i	-0.53	-2	i
Cc1nsc2nc3c(F)c(F)c(F)c(F)c3cc12	i	i	i	0.99	-14	i
Cc1ccc(-c2csc(/C(C#N)=C(\O)CCl)n2)cc1	i	i	i	1.7	-20	6*
COc1ccc(CNC2CCCc3ccccc32)cc1OC (stereo not drawn)	i	i	i	0.25	-11	i
COc1ccc(CCC(=O)NCC(c2ccco2)N2CCc3ccccc32)cc1 (stereo not drawn)	i	i	i	-3	-11	i
CCOC(=O)C1CCN(S(=O)(=O)c2ccc3[nH]c(=O)c(=O)[nH]c3c2)CC1	i	i	i	-0.51	-9	i
CN(C)CCCNC(=S)NCC(c1ccc(Cl)cc1Cl)c1c[nH]c2ccccc12 (stereo not drawn)	i	i	i	-6.5*	-14	i
CN(C)/C=C1/N=C(c2ccccc2)OC1=O	i	i	i	0.1	-3	i
CCOC(=O)c1ccc(Oc2cc(C)nc(SC)n2)cc1	i	i	i	-1.6	5.5*	i
O=C(Oc1ccc(/C=N/O)cc1)c1ccccc1	i	i	i	-5.6*	-10	i
COC(=O)C(NNc1ccccc1C)(NC(=O)c1ccc(F)cc1)C(F)(F)F (stereo not drawn)	i	i	i	0.2	-11	i
